This is an account of results in ChEMBL document CHEMBL3745708, “Design of α7 nicotinic acetylcholine receptor ligands using the (het)Aryl-1,2,3-triazole core: Synthesis, in vitro evaluation and SAR studies” (Eur J Med Chem, 2016).

The Ki is a dissociation constant, usually derived from enzyme kinetics or from competition with a known ligand. The Kd is the free concentration of one partner at which half of the binding sites on the other are occupied at equilibrium, for simple one-to-one binding. A high value points to weaker binding.

Assay [1] has as its target Neuronal acetylcholine receptor subunit alpha-7 (Rattus norvegicus, UniProt Q05941). In words: Displacement of [125I]alpha-bungarotoxin from alpha7 nAchR in rat frontal cortices. In short, it runs like this:
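Competition binding against [125I]-α-bungarotoxin as reference radioligand at α7 nAChR. IC50 read graphically for each compound, then converted to Ki.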
In general terms: Displacement assays read how much labelled ligand stays bound in the presence of the test substance.

The target of assay [2] is Neuronal acetylcholine receptor; alpha4/beta2 (Homo sapiens, UniProt P17787+P43681). In words: Displacement of [3H]cytisine from human recombinant alpha4beta2 nicotinic receptor expressed in SH-SY5Y cells after 120 mins by scintillation counting. In kind it is cell-based. An outline of the steps: (§1)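 Selectivity binding run by an outside contract lab on cells transfected with the human recombinant receptor. Reference radioligands: [3H]cytisine for α4β2 and [3H]BRL 43694 for 5-HT3.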
Neuronal acetylcholine receptor; alpha4/beta2, sequence (P17787 whole entry): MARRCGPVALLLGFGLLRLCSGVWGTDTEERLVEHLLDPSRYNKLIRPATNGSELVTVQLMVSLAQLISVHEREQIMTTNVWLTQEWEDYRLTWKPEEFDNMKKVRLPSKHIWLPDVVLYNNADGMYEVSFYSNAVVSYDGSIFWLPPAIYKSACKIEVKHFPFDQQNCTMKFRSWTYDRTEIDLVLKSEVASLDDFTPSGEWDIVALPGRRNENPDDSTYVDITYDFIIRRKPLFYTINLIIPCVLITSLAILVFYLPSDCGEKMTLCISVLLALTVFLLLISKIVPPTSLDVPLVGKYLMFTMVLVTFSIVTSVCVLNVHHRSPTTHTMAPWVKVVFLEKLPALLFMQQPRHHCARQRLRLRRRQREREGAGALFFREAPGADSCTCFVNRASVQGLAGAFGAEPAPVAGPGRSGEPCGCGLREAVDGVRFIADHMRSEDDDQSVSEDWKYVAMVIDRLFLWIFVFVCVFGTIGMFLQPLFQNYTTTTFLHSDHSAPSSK
Neuronal acetylcholine receptor; alpha4/beta2, sequence (P43681 whole entry): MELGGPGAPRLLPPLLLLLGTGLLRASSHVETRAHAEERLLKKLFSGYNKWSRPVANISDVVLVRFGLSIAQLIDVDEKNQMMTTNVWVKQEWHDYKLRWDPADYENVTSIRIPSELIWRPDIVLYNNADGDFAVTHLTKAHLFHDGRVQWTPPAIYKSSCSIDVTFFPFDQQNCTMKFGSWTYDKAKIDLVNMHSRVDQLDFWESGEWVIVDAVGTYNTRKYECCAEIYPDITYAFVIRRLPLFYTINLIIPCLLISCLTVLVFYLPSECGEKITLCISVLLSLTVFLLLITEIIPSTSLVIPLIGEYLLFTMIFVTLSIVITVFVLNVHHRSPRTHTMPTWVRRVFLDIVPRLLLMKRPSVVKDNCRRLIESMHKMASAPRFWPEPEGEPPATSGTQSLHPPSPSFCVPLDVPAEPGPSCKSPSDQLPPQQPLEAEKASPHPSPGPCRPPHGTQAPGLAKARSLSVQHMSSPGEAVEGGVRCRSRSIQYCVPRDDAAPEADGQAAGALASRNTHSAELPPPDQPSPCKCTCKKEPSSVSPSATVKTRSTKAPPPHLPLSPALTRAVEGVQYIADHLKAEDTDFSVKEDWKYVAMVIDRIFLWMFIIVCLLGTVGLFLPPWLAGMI

In assay [3] the target is T1, 5-hydroxytryptamine receptor 3A (Homo sapiens, UniProt P46098).
T1 sequence (P46098 whole entry): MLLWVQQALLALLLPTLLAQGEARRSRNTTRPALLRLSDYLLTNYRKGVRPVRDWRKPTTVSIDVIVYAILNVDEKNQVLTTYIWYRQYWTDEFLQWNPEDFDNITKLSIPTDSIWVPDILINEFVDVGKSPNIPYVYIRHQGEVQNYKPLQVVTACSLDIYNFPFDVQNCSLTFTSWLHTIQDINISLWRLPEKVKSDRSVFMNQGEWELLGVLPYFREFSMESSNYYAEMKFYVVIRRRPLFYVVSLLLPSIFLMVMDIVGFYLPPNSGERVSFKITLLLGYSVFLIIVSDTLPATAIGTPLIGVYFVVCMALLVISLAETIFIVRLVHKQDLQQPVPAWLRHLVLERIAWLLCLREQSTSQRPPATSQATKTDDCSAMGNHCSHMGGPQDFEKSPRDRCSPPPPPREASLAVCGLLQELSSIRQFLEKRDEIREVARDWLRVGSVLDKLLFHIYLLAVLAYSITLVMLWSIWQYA
In words: Displacement of [3H]BRL 43694 from human 5-HT3 receptor expressed in CHO cells after 120 mins by scintillation counting. In kind it is cell-based. In short, it runs like this: as §1

Each structure is given as a SMILES string. Where only a bound is given, the exact number is not on record here.

Neuronal acetylcholine receptor subunit alpha-7, sequence (Q05941 whole entry): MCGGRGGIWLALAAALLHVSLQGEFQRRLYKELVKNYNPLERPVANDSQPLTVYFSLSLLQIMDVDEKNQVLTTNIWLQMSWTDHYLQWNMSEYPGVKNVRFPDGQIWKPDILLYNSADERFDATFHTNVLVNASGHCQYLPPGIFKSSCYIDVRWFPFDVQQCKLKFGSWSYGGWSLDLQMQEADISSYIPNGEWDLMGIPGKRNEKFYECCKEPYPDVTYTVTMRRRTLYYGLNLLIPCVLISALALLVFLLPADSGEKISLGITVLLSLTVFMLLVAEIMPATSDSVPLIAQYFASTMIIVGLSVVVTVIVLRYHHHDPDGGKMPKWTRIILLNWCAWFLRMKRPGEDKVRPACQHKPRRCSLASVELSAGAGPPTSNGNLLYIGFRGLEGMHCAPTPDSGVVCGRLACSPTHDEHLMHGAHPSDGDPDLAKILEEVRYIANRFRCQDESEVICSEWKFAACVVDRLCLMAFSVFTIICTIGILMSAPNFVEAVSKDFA

`COc1ccc(-n2cc(C3(O)CN4CCC3CC4)nn2)cc1` (stereo not drawn) yielded a Ki in assay [1] of over 1 µM.
Consider `COc1ccccc1-c1cn([C@H]2CN3CCC2CC3)nn1`, for which the Ki in assay [1] stood at 0.112 µM.
Molecule `OC1(c2cn(-c3ccc(Br)cc3)nn2)CN2CCC1CC2` (stereo not drawn) showed a Ki in assay [1] of over 1 µM.
Same read-out and setting: the value for `FCCc1ccc(-c2cn([C@H]3CN4CCC3CC4)nn2)cc1` was 0.23 µM.
On the same count and under the same terms, the value for `COc1ccc(-n2cc(C3(F)CN4CCC3CC4)nn2)cc1` (stereo not drawn) was over 1 µM; that for `Fc1ccc(-c2cn([C@H]3CN4CCC3CC4)nn2)cc1` was 0.015 µM; that for `FCCOc1ccc(-c2cn([C@H]3CN4CCC3CC4)nn2)cc1` was 0.19 µM.
The same measure, in the same setting: the result for `COCOCCOc1ccc(-c2cn([C@H]3CN4CCC3CC4)nn2)cc1` reads 0.225 µM.
Regarding `COc1cccc(-c2cn([C@H]3CN4CCC3CC4)nn2)c1`, the inhibitory constant (Ki) in assay [2] worked out at 1 µM; in assay [3], 0.003 µM.
With `OCc1ccc(-c2cn([C@H]3CN4CCC3CC4)nn2)cc1`, the Ki in assay [1] was determined as 0.01 µM.
Regarding `c1cc2cc(-c3cn([C@H]4CN5CCC4CC5)nn3)ccc2o1`, the inhibitory constant (Ki) in assay [2] was found to be 1 µM; in assay [3], 0.003 µM.
The molecule `COc1ccc(-c2cn([C@H]3CN4CCC3CC4)nn2)cc1` displayed a Ki in assay [1] of 0.011 µM.
Consider `c1cc(-c2cn([C@H]3CN4CCC3CC4)nn2)ccn1`, for which the inhibition constant (Ki) in assay [1] came to 0.141 µM.
Turning to `c1cc2cc(-c3cn(C4CN5CCC4CC5)nn3)ccc2[nH]1` (stereo not drawn), the figures for the Ki in assay [2] and in assay [3] were 0.75 µM and 0.052 µM, respectively. In assay [1], this molecule displayed a Kd of 0.12 µM.
Turning to `O=C(N[C@H]1CN2CCC1CC2)c1ccc(Cl)cc1` [PNU-282987], in assay [1], the Ki is 0.017 µM.
Still for that read-out and setting: the result for `OCCc1ccc(-c2cn([C@H]3CN4CCC3CC4)nn2)cc1` reads 0.13 µM; that for `OCCOc1ccc(-c2cn([C@H]3CN4CCC3CC4)nn2)cc1`, 0.215 µM; that for `O=C(N[C@@H]1CN2CCC1CC2)c1cc2ccoc2cn1`, 0.00127 µM.
On the same count and under the same terms, the value for `FCc1ccc(-c2cn([C@H]3CN4CCC3CC4)nn2)cc1` was 0.021 µM.
